Screening results as filed in PubChem.
Rows were chosen to be rich in hits. Some 2.6% of all compounds tested hit in one or more screens of this group.
GSTO1 counter: GSTO1 inhibition, counter-screen for RBBP9 inhibitors; P78417; recombinant GSTO1, activity-based probe fluorescence polarization; inhibition, % at 5.96 µM; hit rate 1.1% among 300,000; AID 1974;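 active = inhibition above the campaign mean inhibition plus 3 SD, cut at about 35% in these data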;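 also: 0% = GSTO1-1 with DMSO and 100% = wells lacking GSTO1-1 enzyme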
Apaf1 inhib: blocks human Apaf-1 apoptosome activity | reconstituted apoptosome caspase-3 activity, DEVD-Rh110 fluorescence | inhibition, % at 20 µM | hit rate 0.71% among 330,000; active = inhibition of at least 40% at 20 µM;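 also: plate controls were DMSO wells for no effect and DEVD-CHO caspase inhibitor wells for full effect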
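Material: cell-free apoptosome with Apaf-1, procaspase-3 and caspase-9; Buffer or medium: Hepes pH 7.5 with detergent and BSA; Reagent: cytochrome c trigger plus (Z-DEVD)2-Rh110 caspase-3 substrate; Times: compound with Apaf-1, dATP, procaspase-3 30 min, then 50 min reaction, room temperature; Technique: Rh110 fluorescence intensity.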
PAD4 inh: inhibitors of human PAD4; inhibition, % at 6.36 µM; Q9UM07; recombinant PAD4, RCA probe fluorescence polarization; AID 485272; hit rate 0.41% among 330,000;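 active = percent inhibition above a cutoff equal to the mean of all tested compounds plus 3 SD, cut at about 15% in these data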;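 also: 0% = PAD4 with RCA probe and DMSO and 100% = probe without PAD4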
Target sequence (Q9UM07 whole entry, looked up): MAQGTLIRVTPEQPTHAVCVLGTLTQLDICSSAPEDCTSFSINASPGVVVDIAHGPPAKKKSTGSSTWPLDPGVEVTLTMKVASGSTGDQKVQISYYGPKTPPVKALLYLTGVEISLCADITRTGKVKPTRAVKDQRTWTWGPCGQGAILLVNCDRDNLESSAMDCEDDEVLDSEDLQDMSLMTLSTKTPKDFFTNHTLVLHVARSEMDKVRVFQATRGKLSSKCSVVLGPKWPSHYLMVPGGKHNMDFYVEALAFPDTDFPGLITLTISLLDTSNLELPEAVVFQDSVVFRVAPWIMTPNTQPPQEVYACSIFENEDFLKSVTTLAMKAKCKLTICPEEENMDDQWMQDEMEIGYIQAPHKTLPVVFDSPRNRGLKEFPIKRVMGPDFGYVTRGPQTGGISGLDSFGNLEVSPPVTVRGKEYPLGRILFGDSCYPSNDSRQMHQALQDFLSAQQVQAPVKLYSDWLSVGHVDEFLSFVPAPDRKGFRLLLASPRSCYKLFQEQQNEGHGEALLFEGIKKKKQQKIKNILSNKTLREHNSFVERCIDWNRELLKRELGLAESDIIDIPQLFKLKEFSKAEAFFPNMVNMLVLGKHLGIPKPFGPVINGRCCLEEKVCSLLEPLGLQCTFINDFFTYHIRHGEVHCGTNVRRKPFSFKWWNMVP
TDP2 inh: blocks human TDP2 phosphodiesterase activity; recombinant TDP2, T5PNP hydrolysis, p-nitrophenol absorbance 415 nm; inhibition, % at 12.8 µM; hit rate 0.34% among 370,000;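 active = inhibition above the mean of all tested compounds plus 3 SD, set per campaign, cut at about 25% in these data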;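 also: 0% = DMSO with enzyme and 100% = buffer with substrate but no TDP2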
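Assay system: Recombinant human TDP2 | Quantity: 120 nM TDP2 per well | Incubation: 2 h at 37 °C | Signal: Epi absorbance | Evaluation: Percent inhibition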
PRMT1 inh: inhibitors of human PRMT1 | recombinant PRMT1, activity-based probe fluorescence polarization | inhibition, % at 2.79 µM | hit rate 1.3% among 370,000 | AID 652257;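 active = inhibition above about 21% made by adding two undisclosed values, limit read from the data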
TDP2 confirm: confirmation of human TDP2 inhibitors | shares compounds with TDP2 inh | recombinant human TDP2, absorbance read-out | inhibition, % at 12.8 µM | hit rate 22% among 1,100 | AID 743263; in the data active = inhibition above about 25%;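 also: 0% = vehicle with enzyme and 100% = no enzyme buffer only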
Numbers without * were called inactive; . = not tested or not shown.

SMILES	GSTO1 counter	Apaf1 inhib	PAD4 inh	TDP2 inh	PRMT1 inh	TDP2 confirm
Cc1c(Cl)c(C(F)(F)F)nn1CC(=O)NCc1ccco1	-7	-7	-1	5	2	.
CCN1CCN(C(C)C(=O)NC2CCCCC2)CC1 (centres undefined)	1	7	1	27*	1	8
COc1ccccc1N1CCN(c2nc(N)c(C#N)c(CC#N)c2C#N)CC1	-4	4	-8	-4	10	.
CC(=O)Nc1cccc(-c2ccnc3c2CC(C(=O)NCc2cccs2)O3)c1 (centres undefined)	.	.	.	0	-9	.
COc1cccc(NC2=C(NCCO)C(=O)c3ccccc3C2=O)c1	12	16	-6	55*	1	12
COc1ccc(-n2nc(C(=O)NCC(=O)N3CCC(C)CC3)c3ccccc3c2=O)cc1	5	15	2	-17	0	.
C(=NN=C(NN=Cc1cccs1)NN=Cc1cccs1)c1cccs1	.	.	.	54*	2	-1
Cn1nc([N+](=O)[O-])c(C(C#N)c2ccccn2)c(Cl)c1=O (centres undefined)	8	-6	4	-5	19	.
Cc1ccc(CN2CCN(c3ccccc3)CC2)o1	-4	-14	-4	26*	1	-2
Cc1oc(-c2ccccc2F)nc1CS(=O)(=O)CC(=O)NC(C)CCc1ccccc1 (centres undefined)	-4	25	-7	27*	2	-1
COc1ccc(C(=O)NCC(O)CN2CCOCC2)cc1[N+](=O)[O-] (centres undefined)	5	0	-5	25*	-2	-2
CCCCCCCCN1C(=O)[C@H](CC(=O)NCc2ccc(OC)c(OC)c2)C[C@@]2(C(=O)OC)CCCCC=C12	.	.	.	1	-4	.
O=C(NC1C(=O)NNC1c1ccccc1)c1ccc(F)cc1 (centres undefined)	8	34	-7	26*	2	6
CC(c1ccc2ccccc2c1)c1ccccc1C(=O)O (centres undefined)	.	.	.	-2	1	.
Cc1noc(C)c1S(=O)(=O)N1CCCC(C(=O)NCc2ccccc2Cl)C1 (centres undefined)	4	-4	-1	27*	3	0
Cc1ccc(-c2csc3nc4c5ccccc5c(NCCCN5CCOCC5)nn4c(=O)c23)cc1	-3	13	1	.	.	.
Cc1nc2ccc(C(=O)OCc3nnc(-c4ccccc4)o3)cc2nc1C	.	5	.	25*	-3	9
O=S(=O)(Nc1ccc(-n2cnnn2)cc1)c1cccs1	.	11	-4	-12	-2	.
Cc1ccc(C)c(S(=O)(=O)NCc2ccc(C(=O)N3CCOCC3)cc2)c1	1	-47	-2	25*	-2	-5
Cc1ccc(CNC(=O)C2CCN(S(=O)(=O)c3cccs3)CC2)cc1	-1	2	0	6	1	.
CC1(c2nnnn2-c2ccc3c(c2)OCCO3)CCC(=O)N1CCc1ccccc1F (centres undefined)	.	.	.	3	2	.
CC1CC(=O)C2=C(C1)OC(N)=C(C#N)C2c1coc2ccccc2c1=O (centres undefined)	9	-1	-3	26*	-2	9
COc1cc(C(F)(F)F)ccc1C(=O)NCCc1ccco1	0	6	-1	-4	3	.
CC1=NN(c2ccccc2)C(=O)C1C(=O)c1cc([N+](=O)[O-])cc([N+](=O)[O-])c1 (centres undefined)	0	15	-7	47*	-1	10
Cc1cc(=O)n2[nH]c(-c3ccsc3-n3c(C)ccc3C)cc2n1	31	5	-4	0	15	.
SMILES	GSTO1 counter	Apaf1 inhib	PAD4 inh	TDP2 inh	PRMT1 inh	TDP2 confirm
COc1cc2nc(N3CCN(c4cc(C)ccc4C)CC3)nc(N)c2cc1OC	3	29	7	-2	-2	.
Cc1c(C=O)c(C=O)c(C)n1Cc1ccccc1	2	11	-1	25*	3	1
O=C(CN1C(=O)NC2(CCCC2)C1=O)Nc1cccc(Cl)c1Cl	4	4	4	-3	-9	.
C=CCNC(=O)CN(C(=O)Cc1ccc(Cl)cc1)c1cccc(Br)c1	.	.	.	-2	-3	.
O=C(Cc1ccccc1)NN1C(=O)/C(=C/c2ccc(C(=O)O)cc2)SC1=S	10	0	-9	26*	16	5
COc1ccc(-c2ccc(N3C(c4ccsc4)=Cc4ccc(F)cc4C3c3c[nH]c4ccccc34)cc2)cc1 (centres undefined)	.	.	.	-3	-1	.
O=C1C2C3C=CC(CO)(O3)C2C(=O)N1c1ccc(-c2ccccc2)cc1 (centres undefined)	-5	15	-4	.	.	.
O=C(C[C@H]1C=C[C@@H](NC(=O)Cc2cccnc2)[C@@H](CO)O1)NCc1ccc2c(c1)OCO2	.	.	.	-2	-1	.
OCCNc1ncnc2c1sc1nc(N3CCOCC3)c3c(c12)CCC3	-6	4	2	27*	-2	-4
